ChEMBL document CHEMBL1136549, “Novel antifungal beta-amino acids: synthesis and activity against Candida albicans” (Bioorg Med Chem Lett, 2003)
In brackets after ≈: the same amount, converted by molar mass.

System: Candida albicans
Experiment: In vitro inhibitory activity against Candida albicans
Format: functional, organism-based
How it was run: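 Microbroth dilution; C. albicans ATCC 36082, inoculum 10³ cfu/mL in YNB medium (yeast-nitrogen base 6.7 g/L, glucose 10 g/L, pH 7). Incubated 24 h at 37 °C; growth read photo-/nephelometrically at 360 nm; IC₅₀ determined.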

[1] = Candida albicans, read-out: IC50

| SMILES | IC50 [1] | IC50 |
| --- | --- | --- |
| Cl.N[C@H]1C=CC[C@H]1C(=O)O | 0.5 µg/mL |  |
| C=C1C[C@H](N)[C@H](C(=O)NO)C1 | 32 µg/mL (≈ 205 µM) |  |
| CC1CC[C@@H](C(=O)O)[C@H]1N.Cl (some centres not stated) |  | 128 µg/mL |
| C=C1CC[C@@H](C(=O)O)[C@@H](N)C1.Cl | 16 µg/mL |  |
| C=C1CN[C@H](C(=O)O)C1.Cl | 32 µg/mL |  |
| Cl.N[C@H]1CC2(C[C@H]1C(=O)O)OCCO2 | 32 µg/mL |  |
| Cl.N[C@H]1CC=CC[C@H]1C(=O)O |  | 128 µg/mL |
| N[C@H]1CSC[C@H]1C(=O)O |  | 64 µg/mL (≈ 435 µM) |
| CC1(C)C[C@H](N)[C@H](C(=O)O)C1.Cl |  | 256 µg/mL |
| CCCC(N)CC(=O)O.Cl (configuration not stated) |  | > 256 µg/mL |
| CC1C[C@H](N)[C@H](C(=O)O)C1.Cl (mixture of isomers) | 4 µg/mL |  |
| CC1=C[C@@H](C(=O)O)[C@@H](N)C1.Cl | 32 µg/mL |  |
| C=C1CC[C@@H](C(=O)O)[C@H]1N.Cl | 32 µg/mL |  |
| C=C=C1C[C@H](N)[C@H](C(=O)O)C1.Cl |  | 128 µg/mL |
| C=C1C[C@H](NC(=O)[C@@H](N)CC(C)C)[C@H](C(=O)O)C1.Cl | 2 µg/mL |  |
| C=C1C[C@H](N)[C@H](C(=O)O)C1 [ICOFUNGIPEN] | 0.13 µg/mL (≈ 0.921 µM) |  |
| CC1C=C(C(=O)O)C(N)C1.Cl (configuration not stated) | 16 µg/mL |  |
| Cl.N[C@H]1CC(O)C[C@H]1C(=O)O (some centres not stated) |  | 128 µg/mL |
| C=C1C[C@H](N)[C@@H]1C(=O)O.Cl |  | > 256 µg/mL |
| Cl.N[C@H]1C=CCC[C@H]1C(=O)O | 0.03 µg/mL |  |
| Cl.Cl.NC1C[C@H](N)[C@H](C(=O)O)C1 (mixture of isomers) |  | 64 µg/mL |
| C=C1C[C@H](NC(=O)OC(C)(C)C)[C@H](C(=O)O)C1 | 16 µg/mL (≈ 66.3 µM) |  |
| CCCC/C=C1/C[C@H](N)[C@H](C(=O)O)C1.Cl |  | 128 µg/mL |
| C=C1C[C@H](N)[C@H](C(=O)OC)C1.Cl | 2 µg/mL |  |
| C=C1C[C@@H](C(=O)O)[C@@H](N)C1C.Cl (mixture of isomers) |  | 64 µg/mL |
| Cl.N[C@H]1CCCC[C@H]1C(=O)O |  | 128 µg/mL |

| SMILES | IC50 [1] | IC50 |
| --- | --- | --- |
| C[C@]1(N)CCC[C@H]1C(=O)O.Cl |  | 64 µg/mL |
| C=C1C[C@H](NCC)[C@H](C(=O)O)C1 |  | 128 µg/mL (≈ 756 µM) |
| Cl.N[C@H]1C=CCO[C@H]1C(=O)O |  | 64 µg/mL |
| C=C1C[C@H](N)[C@H](c2nnn[nH]2)C1.Cl |  | 128 µg/mL |
| Cl.N[C@H]1CCC[C@H]1P(=O)(O)O |  | > 256 µg/mL |
| C=C1C[C@@H](C(=O)O)[C@H]1N.Cl |  | > 256 µg/mL |
| Cl.N[C@H]1CC[C@H]1C(=O)O |  | 128 µg/mL |
| Cl.N[C@H]1CCC[C@H]1C(=O)O | 0.13 µg/mL |  |
| Cl.Cl.N[C@H]1CCN[C@H]1C(=O)O |  | > 256 µg/mL |
| Cl.N[C@H]1CCC[C@H]1S(=O)(=O)O |  | > 256 µg/mL |
| C=C1C[C@@H](N)[C@@H](C(=O)O)C1.Cl |  | 128 µg/mL |
| CC1CC[C@H](N)[C@@H]1C(=O)O.Cl (stereo in doubt) | 8 µg/mL |  |
| C=C1C[C@H](N)[C@H](C(=O)NC)C1.Cl | 32 µg/mL |  |
| N[C@H]1CCC[C@H]1C(F)(F)F | 1 µg/mL (≈ 6.53 µM) |  |
| Cl.N[C@H]1CC(F)(F)C[C@H]1C(=O)O |  | 128 µg/mL |
| C=C1C[C@H](C(=O)O)[C@@H](N)C1.Cl |  | 128 µg/mL |
| CC1=C[C@H](N)[C@H](C(=O)O)C1.Cl | 8 µg/mL |  |
| N[C@H]1COC[C@H]1C(=O)O | 32 µg/mL (≈ 244 µM) |  |
| N[C@H]1CC2(CC2)C[C@H]1C(=O)O | 32 µg/mL (≈ 206 µM) |  |
| C=CC1C[C@H](N)[C@H](C(=O)O)C1.Cl (some centres not stated) |  | 128 µg/mL |
| Cl.N[C@H]1CCS[C@H]1C(=O)O |  | > 256 µg/mL |
| C=C1C[C@@H](CO)[C@@H](N)C1 |  | > 256 µg/mL |
| C=C1C[C@H](N)[C@H](C(=O)N[C@H](CC(C)C)C(=O)O)C1.Cl | 16 µg/mL |  |
| C=C1C[C@H](N)[C@H](C(=O)O)C1C.Cl (some centres not stated) |  | 128 µg/mL |
| C=C1CC[C@H](N)[C@H](C(=O)O)C1.Cl |  | > 256 µg/mL |
| CC1CC[C@H](N)[C@@H]1C(=O)O.Cl (single isomer, unassigned; Diastereomer B) |  | 16 µg/mL |
